Test results reported in ChEMBL document CHEMBL4402603, “Structure-Activity Relationship of SPOP Inhibitors against Kidney Cancer” (J Med Chem, 2020).
Calls of active or inactive are those of the source. No cut-off for these calls is given here.

Tests used:
[1] = biological target: Speckle-type POZ protein (Homo sapiens) (UniProt O43791); test: Binding affinity to recombinant N-terminal GST/His-tagged SPOP (unknown origin) MATH binding domain expressed in Escherichia coli BL21 (DE3) assessed as change in melting temperature at 10 fold compound by SYPRO Orange dye based differential scanning fluorimetry (reference value: -1.7 degreeC)
Sequence of Speckle-type POZ protein (Homo sapiens) (O43791 whole entry, the tested form may be a part): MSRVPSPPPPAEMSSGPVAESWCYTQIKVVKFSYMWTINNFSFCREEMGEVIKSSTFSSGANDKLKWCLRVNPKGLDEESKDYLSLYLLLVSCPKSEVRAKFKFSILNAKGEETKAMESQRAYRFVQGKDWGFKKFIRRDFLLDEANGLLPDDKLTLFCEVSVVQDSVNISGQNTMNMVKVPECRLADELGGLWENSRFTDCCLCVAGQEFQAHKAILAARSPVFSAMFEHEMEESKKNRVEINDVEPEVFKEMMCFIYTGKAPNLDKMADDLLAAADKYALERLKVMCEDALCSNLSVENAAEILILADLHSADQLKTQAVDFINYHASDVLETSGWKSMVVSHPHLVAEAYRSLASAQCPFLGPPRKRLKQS

[2] = biological target: Speckle-type POZ protein (Homo sapiens) (UniProt O43791); test: Binding affinity to recombinant N-terminal GST/His-tagged SPOP (unknown origin) MATH binding domain expressed in Escherichia coli BL21 (DE3) assessed as change in melting temperature at 1 fold compound by SYPRO Orange dye based differential scanning fluorimetry (reference value: -1.7 degreeC)
[3] = biological target: T1, Speckle-type POZ protein/PTEN (Homo sapiens) (UniProt P60484+O43791); test: Inhibition of SPOP/PTEN interaction in human HEK293T cells assessed as reduction in PTEN level incubated for 8 hrs by Western blot analysis; assay type: cell-based
T1 sequence (O43791 whole entry, looked up): as the sequence (O43791 whole entry, the tested form may be a part) above
T1 sequence (P60484 whole entry, looked up): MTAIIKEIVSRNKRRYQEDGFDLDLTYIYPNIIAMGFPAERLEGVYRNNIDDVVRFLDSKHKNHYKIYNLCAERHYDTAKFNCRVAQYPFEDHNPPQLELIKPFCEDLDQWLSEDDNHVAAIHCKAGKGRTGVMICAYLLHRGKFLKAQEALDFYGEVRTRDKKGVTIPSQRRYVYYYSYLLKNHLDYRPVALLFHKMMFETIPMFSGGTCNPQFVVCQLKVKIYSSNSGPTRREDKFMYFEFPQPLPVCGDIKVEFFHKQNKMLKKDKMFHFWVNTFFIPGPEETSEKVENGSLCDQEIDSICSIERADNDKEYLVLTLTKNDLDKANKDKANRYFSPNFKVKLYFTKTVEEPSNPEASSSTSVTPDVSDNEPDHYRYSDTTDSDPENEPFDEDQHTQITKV

NCI-H1299 = test: Cytotoxicity against human H1299 cells assessed as reduction in cell viability incubated for 72 hrs by MTT assay; assay type: cell-based; conditions: NCI-H1299, 72 h
Procedure, shortened: (§1)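 Cells maintained in DMEM/10% FBS at 37 °C, 5% CO2. Cell proliferation quantified by MTT after 72 hr compound exposure, A490 read. Untreated cells = 100%. Mean ± SD, n = 3.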

HK-2 = test: Cytotoxicity against human HK2 cells assessed as reduction in cell viability incubated for 72 hrs by MTT assay; assay type: cell-based; conditions: HK-2, 72 h
U-251 = test: Cytotoxicity against human U251 cells assessed as reduction in cell viability incubated for 72 hrs by MTT assay; assay type: cell-based; conditions: U-251, 72 h; procedure, shortened: as §1
[4] = biological target: Speckle-type POZ protein (Homo sapiens) (UniProt O43791); test: Inhibition of SPOP signalling in human A498 cells assessed as effect on total AKT level at 0.5 to 10 uM incubated for 12 hrs by Western blot analysis; assay type: cell-based
Procedure, shortened: (§2)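 Cells exposed 12 hr to inhibitor at graded concentrations, RIPA lysates normalized by BCA. 12% SDS-PAGE, nitrocellulose transfer, milk block, primary antibody at 4 °C overnight, HRP secondary, ECL. GAPDH loading control.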

[5] = biological target: Speckle-type POZ protein (Homo sapiens) (UniProt O43791); test: Inhibition of SPOP signalling in human A498 cells assessed as reduction in AKT phosphorylation at 0.5 to 10 uM incubated for 12 hrs by Western blot analysis; assay type: cell-based; procedure, shortened: as §2
[6] = biological target: Speckle-type POZ protein (Homo sapiens) (UniProt O43791); test: Inhibition of SPOP signalling in human OS-RC2 cells assessed as reduction in AKT phosphorylation at 0.5 to 15 uM incubated for 12 hrs by Western blot analysis; assay type: cell-based; procedure, shortened: as §2
[7] = biological target: Speckle-type POZ protein (Homo sapiens) (UniProt O43791); test: Inhibition of SPOP signalling in human OS-RC2 cells assessed as accumulation of PTEN incubated for 12 hrs by Western blot analysis; assay type: cell-based
Procedure, shortened: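 Cells treated with SPOP inhibitor at different concentrations for 12 hr, lysed in RIPA, protein by BCA. Samples run on 12% SDS-PAGE, blotted to nitrocellulose, primary antibody overnight at 4 °C, HRP secondary, ECL detection. GAPDH loading control. Triplicate experiments.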

A549 = test: Cytotoxicity against human A549 cells assessed as reduction in cell viability incubated for 72 hrs by MTT assay; assay type: cell-based; conditions: A549, 72 h; procedure, shortened: as §1
[8] = biological target: Speckle-type POZ protein (Homo sapiens) (UniProt O43791); test: Binding affinity to recombinant N-terminal GST/His-tagged SPOP (unknown origin) (23 to 337 residues) expressed in Escherichia coli BL21 (DE3) assessed as change in melting temperature at 5 fold compound incubated for 15 mins by nano differential scanning fluorimetry (reference value: -1.9 degreeC)
A498 [9] = test: Inhibition of colony formation in human A498 cells at 1 to 5 uM incubated for 12 days by crystal violet dye based assay; assay type: functional, cell-based
Procedure, shortened: (§3)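 Cells seeded at 1,000/well, grown 12 days at 37 °C, 5% CO2, medium renewed every 3 days. Fixed with 10% acetic acid/10% methanol for 15 min, stained with 1% crystal violet for 10 min.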

A498 [10] = test: Antiproliferative activity against human A498 cells assessed as reduction in cell viability incubated for 72 hrs by MTT assay; assay type: functional, cell-based; conditions: A498, 72 h
Procedure, shortened: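 MTT read-out. Cells seeded at 1,000-2,200/well, grown 12 hr at 37 °C before compound, then exposed 72 hr. MTT for 4 hr, formazan dissolved in DMSO, A490 read. Untreated cells = 100% proliferation. IC50 quantitated; mean ± SD, n = 3.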

[11] = biological target: T1, Speckle-type POZ protein/PTEN (Homo sapiens); test: Inhibition of SPOP/PTEN interaction in human A498 cells assessed as increase in SPOP level at 1 to 50 uM incubated for 20 mins by DARTS based Western blot analysis; assay type: cell-based
Procedure, shortened: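 DARTS. Lysates of 1×10⁶ cells in TNC buffer, 120 μg per tube, incubated with compound at 0, 1, 5, 10 or 50 μM for 20 min at rt. Pronase digestion 10 min at rt (1:1000 for A498, 1:2000 for OS-RC-2), stopped with protease inhibitors, then SPOP western blot. Triplicate experiments.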

[12] = biological target: Speckle-type POZ protein (Homo sapiens) (UniProt O43791); test: Inhibition of SPOP signalling in human A498 cells assessed as effect on total ERK level at 0.5 to 10 uM incubated for 12 hrs by Western blot analysis; assay type: cell-based; procedure, shortened: as §2
[13] = biological target: Speckle-type POZ protein (Homo sapiens) (UniProt O43791); test: Inhibition of SPOP signalling in human OS-RC2 cells assessed as accumulation of DUSP7 incubated for 12 hrs by Western blot analysis; assay type: cell-based; procedure, shortened: as §2
[14] = biological target: Speckle-type POZ protein (Homo sapiens) (UniProt O43791); test: Binding affinity to recombinant N-terminal GST/His-tagged SPOP (unknown origin) MATH binding domain expressed in Escherichia coli BL21 (DE3) assessed as change in melting temperature at 5 fold compound by SYPRO Orange dye based differential scanning fluorimetry (reference value: -1.7 degreeC)
[15] = biological target: T1, Speckle-type POZ protein/PTEN (Homo sapiens); test: Inhibition of SPOP/PTEN interaction in human HEK293T cells assessed as reduction in SPOP level incubated for 12 hr by co-immunoprecipitation based Western blot analysis
[16] = biological target: Speckle-type POZ protein (Homo sapiens) (UniProt O43791); test: Inhibition of SPOP signalling in human OS-RC2 cells assessed as effect on total ERK level at 0.5 to 15 uM incubated for 12 hrs by Western blot analysis; assay type: cell-based; procedure, shortened: as §2
[17] = biological target: Speckle-type POZ protein (Homo sapiens) (UniProt O43791); test: Inhibition of SPOP in HEK293T cells assessed as reduction in cell viability incubated for 72 hrs by MTT assay; assay type: cell-based
[18] = biological target: Speckle-type POZ protein (Homo sapiens) (UniProt O43791); test: Inhibition of SPOP signalling in human OS-RC2 cells assessed as reduction in ERK phosphorylation at 0.5 to 15 uM incubated for 12 hrs by Western blot analysis; assay type: cell-based; procedure, shortened: as §2
OS-RC-2 = test: Inhibition of colony formation in human OS-RC2 cells at 1 to 5 uM incubated for 12 days by crystal violet dye based assay; assay type: functional, cell-based; procedure, shortened: as §3
Hs 766 = test: Cytotoxicity against human Hs766T cells assessed as reduction in cell viability incubated for 72 hrs by MTT assay; assay type: cell-based; conditions: Hs 766, 72 h; procedure, shortened: as §1
[19] = biological target: Speckle-type POZ protein (Homo sapiens) (UniProt O43791); test: Inhibition of SPOP signalling in human OS-RC2 cells assessed as effect of DUSP7 mRNA expression at 1 to 10 uM incubated for 12 hrs by qRT-PCR analysis; assay type: cell-based
[20] = Selectivity index, ratio of IC50 for human H1299 to IC50 for human A498 cells

For `Cc1cccn2c(=O)c3cc(C(=O)NCCN4CCN(C)CC4)c(=N)n(CCc4cccs4)c3nc12`, the ΔTm [1] was 4 °C, the ΔTm [2] was 2.7 °C and the inhibition [3] was “Dose-dependent effect”. The IC50 (NCI-H1299) was 10.7 µM, the IC50 (HK-2) was greater than 30 µM and the IC50 (U-251) was 10.2 µM. For the same molecule, the inhibition [4] was “inactive”, the inhibition [5] was “Active” and the inhibition [6] was “Active”. The inhibition [7] was “Dose-dependent effect”, the IC50 (A549) was 16.2 µM and the ΔTm [8] was 2.1 °C. The inhibition (A498 [9]) was “Active”, the IC50 (A498 [10]) was 2.1 µM and the inhibition [11] was “Active”. For the same molecule, the inhibition [12] was “inactive”, the inhibition [13] was “Dose-dependent effect” and the ΔTm [14] was 3.7 °C. For the same molecule, the inhibition [15] was “Dose-dependent effect”, the inhibition [16] was “inactive” and the inhibition [17] was “Active”. For the same molecule, the inhibition [18] was “Active”, the inhibition (OS-RC-2) was “Active” and the IC50 (Hs 766) was 14.5 µM. The inhibition [19] was “inactive” and the “Ratio IC50” value [20] was greater than 5.
